Active and inactive are the calls of the source. The rule behind the calls is not given here.
What was measured:
[1] = target: Carbonic anhydrase 9 (Homo sapiens, UniProt Q16790)
[2] = system: HT-29; test: Cytotoxicity against human HT-29 cells assessed as reduction in cell viability at 30 to 300 uM after 48 hrs under normoxic condition by MTT assay; format: functional, cell-based
How it was run: (§1)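 Cells plated at 1 × 10^4/well and exposed to test agents at 30, 100 and 300 μM for 48 h, in normoxia (20% O2) or hypoxia (0.1% O2). Viability is expressed relative to untreated control set at 100%, as mean ± SEM of three experiments.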

[3] = system: MDA-MB-231; test: Cytotoxicity against human MDA-MB-231 cells assessed as reduction in cell viability at 30 uM after 48 hrs under normoxic condition by MTT assay; format: functional, cell-based
How it was run: as §1

[4] = system: PC-3; test: Cytotoxicity against human PC3 cells assessed as reduction in cell viability at 300 uM after 48 hrs under normoxic condition by MTT assay; format: functional, cell-based
How it was run: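 PC3 human prostate cancer cells seeded at 1 × 10^4/well and exposed for 48 h under normoxia (20% O2). The same run also used hypoxia (0.1% O2). Compounds tested at 30, 100 and 300 μM. Viability is expressed relative to untreated control set at 100%. Mean ± SEM of three experiments.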

[5] = Gpx-like activity of the compound assessed as H2O2 reduction by measuring DTT oxidation measured within 35 mins by 1H-NMR analysis; format: functional
How it was run: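 Oxidation of reduced DTT followed by 1H NMR, with DTTred and DTTox populations taken from signal integration. Catalyst loading 10%. Control run without catalyst, with (PhSe)2 as a standard comparator. T50 is the time to halve the initial DTTred. Mean ± SD of three separate experiments.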

[6] = system: HT-29; test: Cytotoxicity against human HT-29 cells assessed as reduction in cell viability at 30 to 300 uM after 48 hrs under hypoxic condition by MTT assay; format: functional, cell-based
How it was run: as §1

[7] = Gpx-like activity of the compound assessed as GSH-mediated H2O2 reduction by measuring NADPH consumption measured within 100 secs by UV spectroscopic analysis; format: functional
How it was run: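 NADPH-coupled GPx assay with GSH as substrate and H2O2 as oxidant, with glutathione reductase. Initial conditions: NADPH 0.6 mM, GSH 2.0 mM, H2O2 5 mM, GR 8 units/mL, catalyst 0.2 mM, pH 7.4 phosphate buffer, room temperature. Read-out is the absorbance decrease at 340 nm from NADPH consumption. Mean ± SD of three experiments.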

[8] = system: PC-3; test: Cytotoxicity against human PC3 cells assessed as reduction in cell viability at 30 to 300 uM after 48 hrs under normoxic condition by MTT assay; format: functional, cell-based
How it was run: as §1

[9] = system: MDA-MB-231; test: Cytotoxicity against human MDA-MB-231 cells assessed as reduction in cell viability at 30 to 100 uM after 48 hrs under normoxic condition by MTT assay; format: functional, cell-based
How it was run: as §1

[10] = system: PC-3; test: Cytotoxicity against human PC3 cells assessed as reduction in cell viability at 30 to 300 uM after 48 hrs under hypoxic condition by MTT assay; format: functional, cell-based
How it was run: as §1

[11] = system: MDA-MB-231; test: Cytotoxicity against human MDA-MB-231 cells assessed as reduction in cell viability at 300 uM after 48 hrs under normoxic condition by MTT assay; format: functional, cell-based
How it was run: as §1

[12] = system: MDA-MB-231; test: Cytotoxicity against human MDA-MB-231 cells assessed as reduction in cell viability at 300 uM after 48 hrs under hypoxic condition by MTT assay; format: functional, cell-based
How it was run: as §1

[13] = system: MDA-MB-231; test: Cytotoxicity against human MDA-MB-231 cells assessed as reduction in cell viability at 30 to 100 uM after 48 hrs under hypoxic condition by MTT assay; format: functional, cell-based
How it was run: as §1

`NS(=O)(=O)c1ccc(NC(=[Se])Nc2ccccc2Cl)cc1` showed a Ki [1] of 0.0039 µM.

For `NS(=O)(=O)c1cccc(NC(=[Se])Nc2ccccc2)c1`, the Ki [1] was 0.33 µM.

In the case of `NS(=O)(=O)c1ccc(NC(=[Se])Nc2ccccc2F)cc1`, the Ki [1] is reported as 0.0058 µM.

`COc1ccccc1NC(=[Se])NCCc1ccc(S(N)(=O)=O)cc1` showed a Ki [1] of 0.0031 µM.

With `NS(=O)(=O)c1ccc(NC(=O)Nc2ccc(F)cc2)cc1` the Activity [2] was “Active”, the Activity [3] was “Active” and the Activity [4] was “Active”. The Activity [5] was “inactive”, the Activity [6] was “Active” and the Activity [7] was “inactive”.

Molecule `NS(=O)(=O)c1ccc(CCNC(=[Se])Nc2ccccc2Cl)cc1` has a Ki [1] of 0.0048 µM.

For `NS(=O)(=O)c1ccc(NC(=[Se])Nc2cccc(C(F)(F)F)c2)cc1`, the Ki [1] was 0.0159 µM.

In the case of `NS(=O)(=O)c1ccc(CCNC(=[Se])Nc2ccccc2F)cc1`, the Ki [1] is reported as 0.0087 µM, the Activity [8] is reported as “Active” and the Activity [2] is reported as “inactive”. For the same molecule, the Activity [9] was “inactive”, the Activity [10] was “Active” and the Activity [11] was “Active”. The Activity [12] was “Active”, the Activity [13] was “inactive” and the Activity [6] was “inactive”.

For `NS(=O)(=O)c1ccc(CCNC(=[Se])Nc2ccc(I)cc2)cc1`, the Ki [1] was 0.0549 µM, the Activity [8] was “inactive” and the Activity [2] was “inactive”. The Activity [9] was “inactive”, the Activity [10] was “inactive” and the Activity [11] was “inactive”. For the same molecule, the Activity [12] was “inactive”, the Activity [13] was “inactive” and the Activity [6] was “inactive”.

Molecule `NS(=O)(=O)c1ccc(CCNC(=[Se])Nc2cccc(C(F)(F)F)c2)cc1` has a Ki [1] of 0.0058 µM.

`NS(=O)(=O)c1ccc(CCNC(=[Se])Nc2ccc(Br)cc2)cc1` showed a Ki [1] of 0.0048 µM.

In the case of `NS(=O)(=O)c1ccc(NC(=[Se])Nc2ccc(F)cc2)cc1`, the Ki [1] is reported as 0.063 µM, the Activity [8] is reported as “Active” and the Activity [2] is reported as “inactive”. The Activity [10] was “Active”, the Activity [3] was “Active” and the Activity [5] was “Active”. The Activity [6] was “inactive” and the Activity [7] was “Active”.

With `NS(=O)(=O)c1ccc(NC(=S)Nc2ccc(F)cc2)cc1` the Ki [1] was 0.0321 µM, the Activity [5] was “inactive” and the Activity [7] was “inactive”.

With `NS(=O)(=O)c1ccc(NC(=[Se])Nc2ccccc2)cc1` the Ki [1] was 0.0789 µM.

For `NS(=O)(=O)c1ccc(CCNC(=[Se])Nc2ccccc2)cc1`, the Ki [1] was 0.0053 µM.

`NS(=O)(=O)c1ccc(CCNC(=[Se])Nc2ccc3ccccc3c2)cc1` showed a Ki [1] of 0.0931 µM.

`NS(=O)(=O)c1cccc(NC(=[Se])Nc2ccc(F)cc2)c1` showed a Ki [1] of 0.0978 µM.
